# Key:
# HT-29 [1] = test: Effect on human HT29 cells under hypoxic conditions assessed as drug level causing 10% clonogenic survival; format: functional
# In short: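 HT29 suspensions (1 or 2 × 10^6 cells/mL) in serum-free medium were stirred under 5% CO2/95% N2 for 90 min. Drug was added from deoxygenated DMSO stock at a level giving about 10% survival at 1 h, and samples were taken up to 3 h. Clonogenic survival (14 days, methylene blue) was fitted with the HPLC concentration–time data, and the 10% survival exposure was interpolated.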
# SiHa [2] = test: Cytotoxicity against human SiHa cells under hypoxic conditions after 4 hrs; format: functional, cell-based
# HT-29 [3] = test: Diffusion coefficient, D in HT29 multicellular layers; format: ADME, cell-based; conditions: human
# In short: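 HT29 multicellular layers were grown 3 days on collagen-coated Teflon membranes, equilibrated 60 min under 95% O2/5% CO2 at 37 °C, then placed in a diffusion chamber. Donor and receiver were sampled up to 5 h and assayed by HPLC. D came from fitting both profiles to a Fickian model with membrane and MCL in series, corrected by support-only Ds.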
# [4] = Solubility in culture medium in presence of 5% fetal calf serum; format: physicochemical; conditions: culture medium with 5% fetal calf serum
# HT-29 [5] = test: Ratio of IC50 for HT29 cells under oxic conditions to hypoxic conditions after 4 hrs; format: functional, Homo sapiens
# SiHa [6] = test: Ratio of IC50 for SiHa cells under oxic conditions to hypoxic conditions after 4 hrs; format: functional, Homo sapiens
# HT-29 [7] = test: Cytotoxicity against human HT29 cells under hypoxic conditions after 4 hrs; format: functional, cell-based; conditions: HT-29, 4 h
# Mus musculus = test: Toxicity in ip dosed CD1 mouse; format: organism-based; conditions: in vivo
# In short: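 MTD in CD-1 homozygous nude mice after single i.p. doses (HCl salts in saline, 5% DMSO/saline or lactate buffer pH 4.0), escalated in 1.33-fold increments. MTD taken as the highest dose causing no death, no body weight loss >15% and no other severe morbidity in any of 6 mice.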
# [8] = AUC in CD1 mouse at 316 umol/kg, ip; format: ADME, organism-based; conditions: plasma
# In short: (§1)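 Single i.p. dose to CD-1 homozygous nude mice, drug as HCl salt in 0.9% saline, 5% DMSO/saline or lactate buffer (pH 4.0). Plasma total drug measured by HPLC at 75 or 100% of MTD (MTD from 1.33-fold dose steps, 6 mice). Noncompartmental analysis gave AUC, Cmax and t1/2.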
# [9] = Cmax in CD1 mouse at 316 umol/kg, ip; format: ADME, organism-based; parameters: dose 316 umol/kg, route intraperitoneal; conditions: in vivo; in short: as §1
# [10] = Half life in CD1 mouse at 316 umol/kg, ip; format: ADME, organism-based; conditions: in vivo; in short: as §1
# [11] = Cmax in CD1 mouse at 1000 umol/kg, ip; format: ADME, organism-based; parameters: dose 1000 umol/kg, route intraperitoneal; conditions: in vivo; in short: as §1
# HT-29 [12] = test: Antitumor activity against human HT29 cells implanted in CD1 mouse at 1000 umol/kg, ip administered 5 mins after irradiation by excision assay relative to radiation alone; format: functional
# In short: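 Hypoxic-cell excision assay in HT29 xenografts in CD-1 homozygous nude mice. Mice received 20 Gy γ radiation to sterilize oxic tumor cells, then a single i.p. drug dose (HCl salt in saline, 5% DMSO/saline or pH 4.0 lactate buffer) 5 min later. Tumors excised at 18 h and plated for clonogens/g. Log cell kill = log(clonogens/g, radiation only) − log(clonogens/g, radiation plus drug).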
# HT-29 [13] = test: Antitumor activity against human HT29 cells implanted in CD1 mouse assessed as clonogenic survival at 1000 umol/kg, ip after 18 hrs relative to control; format: functional
# In short: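 HT29 xenografts in CD-1 homozygous nude mice; single i.p. dose of drug alone, formulated as the HCl salt in 0.9% saline, 5% DMSO/saline or lactate buffer (pH 4.0). Tumors excised 18 h later, dissociated to single-cell suspensions and plated. Clonogens/g of tumor counted; surviving fraction = treated/control clonogens/g.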
# [14] = Half life in CD1 mouse at 1000 umol/kg, ip; format: ADME, organism-based; conditions: in vivo; in short: as §1
D (HT-29 [3]) [cm²/s],solubility [4] [mM],Structure (SMILES),Activity (HT-29 [1]) [µM·h],IC50 (SiHa [2]) [µM],Ratio IC50 (HT-29 [5]),Ratio IC50 (SiHa [6]),IC50 (HT-29 [7]) [µM],MTD (Mus musculus) [µmol/kg],AUC [8] [µM·h],Cmax [9] [µM],half-life [10] [min],Cmax [11] [µM],LCK (HT-29 [12]),LCK (HT-29 [13]),half-life [14] [min]
–,30,CC(C)c1ccc2c(c1)[n+]([O-])c(NCCN1CCOCC1)n[n+]2[O-],217.8,15.5,14,33,45.1,–,–,–,–,–,–,–,–
–,23,CCN(CC)CCNc1n[n+]([O-])c2ccc(Cl)cc2[n+]1[O-],–,0.2,43,28,0.3,–,–,–,–,–,–,–,–
–,42,CC(C)c1ccc2c(c1)[n+]([O-])c(NCCN(C)C)n[n+]2[O-],11.6,1.1,120,104,1.9,–,–,–,–,–,–,–,–
–,49,Cc1ccc2c(c1)[n+]([O-])c(NCCCN1CCC(C#N)C1)n[n+]2[O-] (stereo not drawn),62.2,9.2,54,54,14.1,–,–,–,–,–,–,–,–
1.5e-06,28,CC(C)(C)c1ccc2c(c1)[n+]([O-])c(NCCN1CCCCC1)n[n+]2[O-],30.3,0.6,31,121,4,–,–,–,–,–,–,–,–
–,> 51,CCOc1ccc2c(c1)[n+]([O-])c(NCCCN1CCOCC1)n[n+]2[O-],260.6,7.6,52,140,18,–,–,–,–,–,–,–,–
–,18,CC(C)c1ccc2c(c1)[n+]([O-])c(NCCN1CCCCC1)n[n+]2[O-],15.2,1.1,41,65,2.7,–,–,–,–,–,–,–,–
–,48,COc1ccc2c(c1)[n+]([O-])c(NCCN1CCOCC1)n[n+]2[O-],–,40.9,>39,70,103,–,–,–,–,–,–,–,–

# The next lines start with the compound.
Structure (SMILES),D (HT-29 [3]) [cm²/s],solubility [4] [mM],Activity (HT-29 [1]) [µM·h],IC50 (SiHa [2]) [µM],Ratio IC50 (HT-29 [5]),Ratio IC50 (SiHa [6]),IC50 (HT-29 [7]) [µM],MTD (Mus musculus) [µmol/kg],AUC [8] [µM·h],Cmax [9] [µM],half-life [10] [min],Cmax [11] [µM],LCK (HT-29 [12]),LCK (HT-29 [13]),half-life [14] [min]
CN(C)CCCNc1n[n+]([O-])c2ccccc2[n+]1[O-],1.87e-07,38,7.8,2.3,49,82,3.4,–,–,–,–,–,–,–,–
CCCN(CCC)CCNc1n[n+]([O-])c2ccc(Cl)cc2[n+]1[O-],–,0.6,–,0.3,9,21,0.6,–,–,–,–,–,–,–,–
CCCN(CCC)CCNc1n[n+]([O-])c2ccc(C(C)(C)C)cc2[n+]1[O-],1.75e-06,32,66.6,3.8,18,35,8.3,–,–,–,–,–,–,–,–
CCc1ccc2c(c1)[n+]([O-])c(NCCN(C)C)n[n+]2[O-],–,> 49,6.2,0.5,116,186,1.3,421,13.2,21.6,12.7,–,–,–,–
CC1CCCC(C)N1CCNc1n[n+]([O-])c2ccccc2[n+]1[O-] (stereo not drawn),6.81e-07,48,5.7,0.9,15,41,2.2,–,–,–,–,–,–,–,–
Cc1ccc2c(c1)[n+]([O-])c(N)n[n+]2[O-],5.43e-07,3,61.9,–,36,–,12.9,1000,–,–,–,198,2.16,0.39,34.1
COc1ccc2c(c1)[n+]([O-])c(NCCN1CCCCC1)n[n+]2[O-],–,45,38.9,3,24,65,10.8,421,20.2,26.7,24.6,–,–,–,–
